From ChEMBL document CHEMBL3526095, “Characterization of the in vitro and in vivo metabolism and disposition and cytochrome P450 inhibition/induction profile of saxagliptin in human” (Drug Metab Dispos, 2012)

Tests used:
[1] = Oral bioavailability in monkey; format: ADME, organism-based, Macaca mulatta; settings: rhesus monkey, in vivo
[2] = target: T1, Cytochrome P450 2B6 (Homo sapiens, UniProt P20813); test: Inhibition of CYP2B6 in human liver microsomes assessed as bupropion hydroxylation preincubated for 15 mins by LC-MS/MS analysis in presence of NADPH; format: ADME
T1 sequence (P20813 whole entry): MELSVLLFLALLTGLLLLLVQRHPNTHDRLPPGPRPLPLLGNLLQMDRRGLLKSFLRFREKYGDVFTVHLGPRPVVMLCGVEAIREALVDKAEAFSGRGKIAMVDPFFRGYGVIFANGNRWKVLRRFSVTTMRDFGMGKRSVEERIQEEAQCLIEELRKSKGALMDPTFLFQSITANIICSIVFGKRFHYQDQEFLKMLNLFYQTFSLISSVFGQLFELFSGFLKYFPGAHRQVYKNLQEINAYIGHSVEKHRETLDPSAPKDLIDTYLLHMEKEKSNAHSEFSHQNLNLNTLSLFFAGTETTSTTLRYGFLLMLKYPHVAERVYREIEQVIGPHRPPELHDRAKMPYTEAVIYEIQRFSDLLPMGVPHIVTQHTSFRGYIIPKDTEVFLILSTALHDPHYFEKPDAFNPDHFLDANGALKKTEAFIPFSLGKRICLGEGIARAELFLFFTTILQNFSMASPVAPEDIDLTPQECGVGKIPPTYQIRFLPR
Method in brief: (§1)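 Pooled HLM from 15 donors, probe substrate near its experimentally determined level, in 100 mM phosphate buffer pH 7.4 at 37°C. Saxagliptin tested at 0.1–50 µM, M2 at 0.1–200 µM. Direct inhibition: 3-min equilibration, then reaction started with 1 mM NADPH. Time-dependent inhibition: 15-min preincubation with or without NADPH, then substrate added.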

[3] = target: T2, Cytochrome P450 2D6 (Homo sapiens, UniProt P10635); test: Inhibition of CYP2D6 in human liver microsomes assessed as bufuralol 1'-hydroxylation preincubated for 15 mins by LC-MS/MS analysis; format: ADME
Method in brief: (§2)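 Time-dependent format. Pooled human liver microsomes (15 donors) were preincubated 15 min at 37°C with test compound, with and without 1 mM NADPH. The probe substrate was then added at the same concentration as in the direct assay.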

[4] = target: T3, Cytochrome P450 2C9 (Homo sapiens, UniProt P11712); test: Inhibition of CYP2C9 in human liver microsomes assessed as paclitaxel 6alpha-hydroxylation after 3 mins by LC-MS/MS analysis in presence of NADPH; format: ADME; settings: in the assay text read “tolbutamide hydroxylation” for “paclitaxel 6alpha-hydroxylation”; method in brief: as §1
[5] = target: T3, Cytochrome P450 2C9; test: Inhibition of CYP2C9 in human liver microsomes assessed as paclitaxel 6alpha-hydroxylation preincubated for 15 mins by LC-MS/MS analysis in presence of NADPH; format: ADME; settings: in the assay text read “tolbutamide hydroxylation” for “paclitaxel 6alpha-hydroxylation”; method in brief: as §1
[6] = target: T1, Cytochrome P450 2B6; test: Inhibition of CYP2B6 in human liver microsomes assessed as bupropion hydroxylation after 3 mins by LC-MS/MS analysis in presence of NADPH; format: ADME; method in brief: as §1
[7] = target: T4, Cytochrome P450 2E1 (Homo sapiens, UniProt P05181); test: Inhibition of CYP2E1 in human liver microsomes assessed as chlorzoxazone 6-hydroxylation after 3 mins by LC-MS/MS analysis in presence of NADPH; format: ADME
[8] = target: T5, Cytochrome P450 2C19 (Homo sapiens, UniProt P33261); test: Inhibition of CYP2C19 in human liver microsomes assessed as (S)-mephenytoin 4'-hydroxylation after 3 mins by LC-MS/MS analysis; format: ADME; method in brief: as §1
[9] = system: Hepatocyte; test: Induction of CYP1A2 mRNA expression in human hepatocytes assessed as phenacetin O-deethylation up to 25 uM by LC-MS/MS analysis; format: ADME, cell-based
Method in brief: (§3)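 Primary hepatocytes from three donors treated once daily for 3 days: saxagliptin 0.2–25 µM, M2 0.2–100 µM, 0.1% DMSO as vehicle. Microsomal activity assayed by LC-MS/MS: phenacetin 100 µM with 0.02 mg/ml protein (CYP1A2), bupropion 250 µM with 0.02 mg/ml (CYP2B6), testosterone 200 µM with 0.01 mg/ml (CYP3A4). mRNA measured by TaqMan qPCR as 2^ΔCT relative to endogenous control and DMSO.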

[10] = target: T2, Cytochrome P450 2D6; test: Inhibition of CYP2D6 in human liver microsomes assessed as bufuralol 1'-hydroxylation after 3 mins by LC-MS/MS analysis; format: ADME
[11] = target: T4, Cytochrome P450 2E1; test: Inhibition of CYP2E1 in human liver microsomes assessed as chlorzoxazone 6-hydroxylation preincubated for 15 mins by LC-MS/MS analysis in presence of NADPH; format: ADME; method in brief: as §2
[12] = target: T6, Cytochrome P450 2C8 (Homo sapiens, UniProt P10632); test: Inhibition of CYP2C8 in human liver microsomes assessed as paclitaxel 6alpha-hydroxylation after 3 mins by LC-MS/MS analysis in presence of NADPH; format: ADME; method in brief: as §1
T6 sequence (P10632 whole entry): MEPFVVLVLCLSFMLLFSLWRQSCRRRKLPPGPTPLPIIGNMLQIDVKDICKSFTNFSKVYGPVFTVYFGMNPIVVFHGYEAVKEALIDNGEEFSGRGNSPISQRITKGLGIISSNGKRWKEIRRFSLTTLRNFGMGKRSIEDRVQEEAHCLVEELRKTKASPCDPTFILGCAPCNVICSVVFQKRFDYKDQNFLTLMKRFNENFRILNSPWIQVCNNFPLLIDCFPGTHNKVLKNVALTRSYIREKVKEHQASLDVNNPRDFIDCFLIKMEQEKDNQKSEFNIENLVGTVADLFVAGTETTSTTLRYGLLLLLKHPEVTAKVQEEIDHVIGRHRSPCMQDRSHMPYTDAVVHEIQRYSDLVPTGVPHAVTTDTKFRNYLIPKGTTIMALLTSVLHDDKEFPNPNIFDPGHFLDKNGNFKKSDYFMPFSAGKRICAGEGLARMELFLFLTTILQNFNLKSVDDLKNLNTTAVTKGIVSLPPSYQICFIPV

[13] = target: T6, Cytochrome P450 2C8; test: Inhibition of CYP2C8 in human liver microsomes assessed as paclitaxel 6alpha-hydroxylation preincubated for 15 mins by LC-MS/MS analysis in presence of NADPH; format: ADME; method in brief: as §1
[14] = target: T5, Cytochrome P450 2C19; test: Inhibition of CYP2C19 in human liver microsomes assessed as (S)-mephenytoin 4'-hydroxylation preincubated for 15 mins by LC-MS/MS analysis; format: ADME; method in brief: as §1
[15] = target: Cytochrome P450 3A5 (Homo sapiens, UniProt P20815); test: Drug metabolism assessed as human CYP3A5-mediated metabolite formation treated with 10 uM of [14C]saxagliptin after 30 mins by LC-MS/MS analysis; format: ADME; settings: recombinant enzyme, 0.5 h
Method in brief: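 Expressed human CYP3A4 or CYP3A5 at 500 pmol/ml, incubated with 10 µM [14C]saxagliptin and 1 mM NADPH in 100 mM phosphate buffer pH 7.4 at 37°C for 30 min. Stopped with ice-cold acetonitrile; analysed by LC-MS/MS and off-line radioanalysis.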

[16] = system: Hepatocyte; test: Induction of CYP3A4 mRNA expression in human hepatocytes assessed as testosterone 6beta-hydroxylation up to 100 uM by LC-MS/MS analysis; format: ADME, cell-based; method in brief: as §3

T5 sequence (P33261 whole entry): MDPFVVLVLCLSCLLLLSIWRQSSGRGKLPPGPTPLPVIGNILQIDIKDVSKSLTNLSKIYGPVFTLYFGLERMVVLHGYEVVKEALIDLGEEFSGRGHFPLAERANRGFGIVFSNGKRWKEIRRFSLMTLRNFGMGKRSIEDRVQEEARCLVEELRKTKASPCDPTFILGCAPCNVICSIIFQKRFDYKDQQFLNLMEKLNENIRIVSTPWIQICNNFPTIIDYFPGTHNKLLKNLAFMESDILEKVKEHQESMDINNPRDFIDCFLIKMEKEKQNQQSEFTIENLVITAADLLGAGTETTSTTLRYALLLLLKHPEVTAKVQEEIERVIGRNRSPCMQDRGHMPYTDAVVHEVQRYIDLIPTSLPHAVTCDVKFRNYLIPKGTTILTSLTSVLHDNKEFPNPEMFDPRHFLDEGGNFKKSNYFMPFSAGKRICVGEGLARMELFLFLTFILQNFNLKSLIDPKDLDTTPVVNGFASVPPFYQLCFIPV
T3 sequence (P11712 whole entry): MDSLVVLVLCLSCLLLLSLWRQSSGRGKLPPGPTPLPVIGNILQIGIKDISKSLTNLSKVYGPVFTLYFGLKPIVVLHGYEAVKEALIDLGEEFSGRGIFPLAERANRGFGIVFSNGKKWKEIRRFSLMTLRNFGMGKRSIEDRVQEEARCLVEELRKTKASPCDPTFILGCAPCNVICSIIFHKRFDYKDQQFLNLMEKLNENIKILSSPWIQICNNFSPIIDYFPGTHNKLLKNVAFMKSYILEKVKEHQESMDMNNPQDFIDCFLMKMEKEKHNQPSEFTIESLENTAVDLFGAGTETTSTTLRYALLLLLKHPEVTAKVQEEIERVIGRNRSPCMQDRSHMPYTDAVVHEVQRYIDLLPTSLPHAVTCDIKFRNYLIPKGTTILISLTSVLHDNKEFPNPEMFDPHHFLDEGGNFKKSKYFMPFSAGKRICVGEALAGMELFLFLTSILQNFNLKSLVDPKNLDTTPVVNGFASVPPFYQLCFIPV
T4 sequence (P05181 whole entry): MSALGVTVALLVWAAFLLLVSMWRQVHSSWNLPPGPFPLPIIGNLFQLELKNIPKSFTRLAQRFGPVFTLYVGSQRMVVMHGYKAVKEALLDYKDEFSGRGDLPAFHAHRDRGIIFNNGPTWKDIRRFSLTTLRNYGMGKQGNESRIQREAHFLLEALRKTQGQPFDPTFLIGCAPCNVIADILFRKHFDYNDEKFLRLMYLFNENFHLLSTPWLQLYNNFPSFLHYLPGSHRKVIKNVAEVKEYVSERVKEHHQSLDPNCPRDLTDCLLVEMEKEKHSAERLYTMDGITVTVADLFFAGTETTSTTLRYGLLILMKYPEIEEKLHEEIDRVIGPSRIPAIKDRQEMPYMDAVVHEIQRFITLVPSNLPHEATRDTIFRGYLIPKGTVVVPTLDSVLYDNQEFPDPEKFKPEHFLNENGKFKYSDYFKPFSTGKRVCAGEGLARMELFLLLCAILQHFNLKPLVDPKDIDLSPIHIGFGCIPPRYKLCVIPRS
T2 sequence (P10635 whole entry): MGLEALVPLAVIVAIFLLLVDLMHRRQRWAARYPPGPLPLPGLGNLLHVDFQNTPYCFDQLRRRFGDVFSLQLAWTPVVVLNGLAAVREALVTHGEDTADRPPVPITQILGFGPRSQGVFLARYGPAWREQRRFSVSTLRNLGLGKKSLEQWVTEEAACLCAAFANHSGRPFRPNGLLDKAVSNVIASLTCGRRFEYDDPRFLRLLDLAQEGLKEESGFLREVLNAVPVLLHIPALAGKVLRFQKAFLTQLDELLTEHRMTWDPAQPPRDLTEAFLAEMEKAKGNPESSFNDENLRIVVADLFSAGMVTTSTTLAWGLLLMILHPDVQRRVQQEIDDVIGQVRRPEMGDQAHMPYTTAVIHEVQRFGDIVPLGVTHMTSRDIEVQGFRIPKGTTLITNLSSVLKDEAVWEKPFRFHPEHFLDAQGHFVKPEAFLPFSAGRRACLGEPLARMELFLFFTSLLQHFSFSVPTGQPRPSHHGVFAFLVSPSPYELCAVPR
Chain of Cytochrome P450 3A5 (P20815 whole entry): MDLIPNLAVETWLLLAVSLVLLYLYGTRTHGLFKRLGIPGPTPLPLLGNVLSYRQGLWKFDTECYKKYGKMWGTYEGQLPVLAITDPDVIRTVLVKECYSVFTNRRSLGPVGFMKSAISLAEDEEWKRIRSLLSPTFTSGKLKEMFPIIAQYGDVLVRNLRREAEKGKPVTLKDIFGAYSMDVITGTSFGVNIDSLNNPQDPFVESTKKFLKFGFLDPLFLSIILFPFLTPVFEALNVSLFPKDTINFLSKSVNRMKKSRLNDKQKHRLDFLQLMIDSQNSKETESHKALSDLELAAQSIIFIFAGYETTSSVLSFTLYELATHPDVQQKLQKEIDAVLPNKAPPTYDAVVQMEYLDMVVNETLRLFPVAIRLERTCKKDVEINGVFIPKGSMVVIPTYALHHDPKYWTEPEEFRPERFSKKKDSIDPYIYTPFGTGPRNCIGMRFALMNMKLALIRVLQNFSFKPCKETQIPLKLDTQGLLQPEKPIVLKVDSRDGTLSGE

SMILES | bioavailability [1] | IC50 [2] | IC50 [3] | IC50 [4] | IC50 [5] | IC50 [6] | IC50 [7] | IC50 [8] | Activity [9] | IC50 [10] | IC50 [11] | IC50 [12] | IC50 [13] | IC50 [14] | Drug metabolism [15] | Activity [16]
N#C[C@@H]1C[C@@H]2C[C@@H]2N1C(=O)[C@@H](N)C12CC3CC(CC(O)(C3)C1)C2 [SAXAGLIPTIN ANHYDROUS] | 51% | > 50 µM | > 50 µM | > 50 µM | > 50 µM | > 50 µM | > 50 µM | > 50 µM | Not Active | > 50 µM | > 50 µM | > 50 µM | > 50 µM | > 50 µM |  | 
N#C[C@@H]1C[C@@H]2C[C@@H]2N1C(=O)[C@@H](N)C12CC3CC(O)(CC(O)(C3)C1)C2 |  | > 200 µM | > 200 µM | > 200 µM | > 200 µM | > 200 µM | > 200 µM | > 200 µM |  | > 200 µM | > 200 µM | > 200 µM | > 200 µM | > 200 µM | metabolite_detected | Not Active
